Measured values: article PMC3472134 (Bioorganic & medicinal chemistry letters, 2012)
“Also recorded” adds a separate entry of the source.

Legend:
[1] = target: recombinant human HDAC3 (Homo sapiens, UniProt O15379); assay: HDAC3 inhibition, fluorogenic substrate Boc-Lys; assay type: biochemical
[2] = test system: nuclear class I HDACs (acetylation status of histone H4) in SH-SY5Y cells; assay: Western blot of acetylation of histone H4 in SH-SY5Y cells; assay type: cell-based; settings: 24 h treatment
Outline: (§1)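 SH-SY5Y cells were seeded at 1.0 x 10^5 cells/well and grown to 80% confluence in 1:1 DMEM:OPTI-MEM with 10% FBS and antibiotics. They were exposed to vehicle or rising concentrations of test compound for 24 h at 37 °C, 5% CO2, then lysed in RIPA with protease/phosphatase inhibitors. 20 µg of total protein (BCA) went to SDS-PAGE/PVDF, probed overnight at 4 °C for acetyl-α-tubulin or acetyl-histone H4, with GAPDH; chemiluminescence imaged by CCD.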

[3] = test system: cytoplasmic HDAC6 (acetylation status of α-tubulin) in SH-SY5Y cells; assay: Western blot of acetylation of α-tubulin in SH-SY5Y cells; assay type: cell-based; settings: 24 h treatment
Outline: as §1

[4] = target: T1, human recombinant HDAC8 (Homo sapiens, UniProt Q9BY41); assay: HDAC8 inhibition, fluorogenic substrate Fluor de Lys; assay type: biochemical
T1 sequence (Q9BY41 1-377): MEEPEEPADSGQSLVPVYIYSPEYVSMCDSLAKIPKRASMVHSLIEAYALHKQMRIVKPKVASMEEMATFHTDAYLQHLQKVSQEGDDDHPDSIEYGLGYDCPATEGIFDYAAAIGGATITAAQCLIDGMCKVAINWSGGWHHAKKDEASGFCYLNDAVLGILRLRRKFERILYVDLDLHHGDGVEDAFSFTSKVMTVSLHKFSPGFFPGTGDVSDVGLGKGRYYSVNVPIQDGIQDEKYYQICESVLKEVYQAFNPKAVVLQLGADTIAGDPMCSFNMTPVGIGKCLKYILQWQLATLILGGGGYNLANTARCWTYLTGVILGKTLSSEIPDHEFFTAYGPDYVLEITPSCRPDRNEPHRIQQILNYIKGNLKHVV

[5] = target: T1, human recombinant HDAC8; assay type: binding; settings: denaturing conditions, excess of competitor (1f at 50 fold molar excess)
[6] = Solubility; assay type: physicochemical; settings: remark on the photolabeling competition experiment

recombinant human HDAC3, sequence (O15379 whole entry): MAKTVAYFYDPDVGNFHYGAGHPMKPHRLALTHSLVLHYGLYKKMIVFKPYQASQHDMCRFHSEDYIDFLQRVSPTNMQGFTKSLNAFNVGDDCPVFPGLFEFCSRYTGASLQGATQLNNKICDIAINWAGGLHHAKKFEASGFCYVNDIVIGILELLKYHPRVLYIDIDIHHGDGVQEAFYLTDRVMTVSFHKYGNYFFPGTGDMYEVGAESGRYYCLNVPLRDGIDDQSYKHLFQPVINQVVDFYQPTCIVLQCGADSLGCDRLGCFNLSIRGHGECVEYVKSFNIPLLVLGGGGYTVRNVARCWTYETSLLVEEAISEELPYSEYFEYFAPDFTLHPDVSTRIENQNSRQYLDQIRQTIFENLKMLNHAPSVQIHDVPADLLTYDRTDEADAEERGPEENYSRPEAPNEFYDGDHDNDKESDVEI
recombinant human HDAC3, sequence (Q9Y618 395-489 partner limits assumed): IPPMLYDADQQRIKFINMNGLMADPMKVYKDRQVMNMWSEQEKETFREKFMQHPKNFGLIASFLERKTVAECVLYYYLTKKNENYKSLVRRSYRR

| Structure (SMILES) | IC50 [1] | Competition with probe 1b, effect on biotinylation of HDAC8 [5] | further results |
| --- | --- | --- | --- |
| COC(=O)CCCCCCC(=O)Nc1ccc(OCc2ccccc2)cc1 [1e] |  |  | IC50 [4]: > 66 µM |
| COC(=O)CCCCCCC(=O)Nc1ccc(OCc2cc(C)cc(C)c2)cc1 [1f, 7-[4-(3,5-Dimethyl-benzyloxy)phenylcarbamoyl]heptanoic acid methyl ester] |  | pronounced decrease in biotinylation | Solubility [6]: low solubility |
| COc1ccc(Cn2ccc3ccc(C(=O)NO)cc32)cc1 [PCI34051] |  | pronounced decrease in biotinylation |  |

Further lines, with some results ahead:

| IC50 [1] | Competition with probe 1b, effect on biotinylation of HDAC8 [5] | Structure (SMILES) | further results |
| --- | --- | --- | --- |
| > 66 µM |  | COc1cc(COc2ccc(NC(=O)CCCCCCC(=O)OCc3ccc(CN=[N+]=[N-])cc3)cc2)cc(N=[N+]=[N-])c1 [1i, 7-[4-(3-Azido-5-methoxybenzyloxy)phenylcarbamoyl]heptanoicacid-4-azidomethylbenzyl ester] | Acetylation status of histone H4 [2]: increase acetylation of H4; Deacetylation of α-tubulin [3]: did not inhibit; also recorded: not α tubulin |
|  | pronounced decrease in biotinylation | CC(/C=C/C(=O)NO)=C\[C@@H](C)C(=O)c1ccc(N(C)C)cc1 [TSA, Trichostatin A] |  |
| > 66 µM |  | COc1cc(COc2ccc(NC(=O)CCCCCCC(=O)OCCN=[N+]=[N-])cc2)cc(N=[N+]=[N-])c1 [1h, 7-[4-(3-Azido-5-methoxybenzyloxy)phenylcarbamoyl]heptanoicacid-2-azidoethyl ester] |  |
